Reference: ChEMBL document CHEMBL1123490, “Synthesis and biological activities of oligo(8-bromoadenylates) as analogues of 5'-O-triphosphoadenylyl(2'----5')adenylyl(2'----5')adenosine” (J Med Chem, 1986)
pIC50: −log10 of the molar value.

Tests used:
[1] = molecular target: T1, 2-5A-dependent ribonuclease (Mus musculus) (UniProt Q05921); experiment: (§1) compound was tested for activation of RNase L by measuring concentration required for 50% inhibition of protein synthesis in mouse L cell extracts; type: cell-based
T1 sequence (whole entry): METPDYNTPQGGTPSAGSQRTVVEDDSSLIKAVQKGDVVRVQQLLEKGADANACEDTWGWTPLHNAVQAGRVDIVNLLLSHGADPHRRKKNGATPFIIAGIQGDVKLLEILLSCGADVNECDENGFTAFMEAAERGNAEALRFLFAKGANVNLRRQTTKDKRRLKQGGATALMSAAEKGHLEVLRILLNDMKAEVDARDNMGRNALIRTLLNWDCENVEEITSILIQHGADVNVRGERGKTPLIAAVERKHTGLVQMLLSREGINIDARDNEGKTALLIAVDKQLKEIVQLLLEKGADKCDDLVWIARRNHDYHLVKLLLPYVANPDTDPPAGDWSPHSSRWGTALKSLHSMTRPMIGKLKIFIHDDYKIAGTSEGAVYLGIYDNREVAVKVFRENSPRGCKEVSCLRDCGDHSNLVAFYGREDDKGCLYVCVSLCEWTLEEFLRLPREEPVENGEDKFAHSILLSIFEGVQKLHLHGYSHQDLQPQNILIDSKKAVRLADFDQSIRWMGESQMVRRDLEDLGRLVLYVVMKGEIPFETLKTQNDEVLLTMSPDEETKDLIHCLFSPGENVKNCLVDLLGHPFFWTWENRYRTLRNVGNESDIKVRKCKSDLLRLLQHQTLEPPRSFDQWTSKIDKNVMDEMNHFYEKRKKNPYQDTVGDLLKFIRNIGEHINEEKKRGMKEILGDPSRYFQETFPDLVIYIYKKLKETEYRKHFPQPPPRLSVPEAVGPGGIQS
In short: (§2)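 Cell-free translation was run in mouse L cell extract programmed with EMCV RNA, with creatine kinase, amino acids and [3H]leucine added. At set times, aliquots were spotted onto filter disks presoaked in 15% trichloroacetic acid to measure incorporation. The value is the concentration giving 50% inhibition of protein synthesis.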

[2] = molecular target: T1, 2-5A-dependent ribonuclease (Mus musculus); experiment: Binding affinity against 2-5A-dependent RNase L in mouse L cell extracts using ppp5'A2p5'A2'p5'A3'[32P]pCp as a radioactive probe; type: cell-free
In short: (§3)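 Crude mouse L cell extract served as the RNase L source, with ppp5'A2'p5'A2'p5'A3'[32P]p5'Cp as the radioactive probe, in a competition binding assay on nitrocellulose. The value is the analogue concentration giving 50% displacement of the probe from the endonuclease–nitrocellulose complex.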

[3] = molecular target: T2, 2-5A-dependent ribonuclease (Mus musculus, UniProt Q05921); experiment: as §1; type: cell-based; in short: as §2
T2 sequence (Q05921 whole entry): T1 sequence (whole entry)

[4] = molecular target: T1, 2-5A-dependent ribonuclease (Mus musculus); experiment: (§4) Compound was tested for activation of RNase L by measuring concentration required for 50% inhibition of protein synthesis in mouse L cell extracts; type: cell-based; in short: as §2
Mus musculus [5] = species on record: Mus musculus; experiment: Compound measured for the stability in 20% mouse in L cell extracts in the absence of ATP at 0 min; type: functional
Mus musculus [6] = species on record: Mus musculus; experiment: Compound measured for the stability in 20% mouse in L cell extracts in the presence of ATP at 40 min; type: functional, organism-based
Mus musculus [7] = species on record: Mus musculus; experiment: Compound measured for the stability in 20% mouse in L cell extracts in the presence of ATP at 75 min; type: functional, organism-based
Mus musculus [8] = species on record: Mus musculus; experiment: Compound measured for the stability in 20% mouse in L cell extracts in the presence of ATP at 0 min; type: functional, organism-based
Mus musculus [9] = species on record: Mus musculus; experiment: Compound measured for the stability in 20% mouse in L cell extracts in the presence of ATP at 120 min; type: functional, organism-based
Mus musculus [10] = species on record: Mus musculus; experiment: Compound measured for the stability in 20% mouse in L cell extracts in the presence of ATP at 12 hr; type: functional, organism-based
Mus musculus [11] = species on record: Mus musculus; experiment: Compound measured for the stability in 20% mouse in L cell extracts in the presence of ATP at 220 min; type: functional, organism-based
Mus musculus [12] = species on record: Mus musculus; experiment: Compound measured for the stability in 20% mouse in L cell extracts in the absence of ATP at 90 min; type: functional
[13] = molecular target: T2, 2-5A-dependent ribonuclease; experiment: as §4; type: cell-based
[14] = molecular target: T1, 2-5A-dependent ribonuclease (Mus musculus); experiment: Binding affinity against 2-5A-dependent RNase L in mouse L cell extract using ppp5'A2p5'A2'p5'A3'[32P]pCp as a radioactive probe; type: cell-free; in short: as §3
Mus musculus [15] = species on record: Mus musculus; experiment: Compound measured for the stability in 20% mouse in L cell extracts in the presence ot ATP at 40 min.; type: functional, organism-based
Mus musculus [16] = species on record: Mus musculus; experiment: Compound measured for the stability in 20% mouse in L cell extracts in the presence ot ATP at 75 min; type: functional, organism-based
Mus musculus [17] = species on record: Mus musculus; experiment: Compound measured for the stability in 20% mouse in L cell extracts in the presence ot ATP at 12 hr; type: functional, organism-based
Mus musculus [18] = species on record: Mus musculus; experiment: Compound measured for the stability in 20% mouse in L cell extracts in the presence ot ATP at 150 min; type: functional
Mus musculus [19] = species on record: Mus musculus; experiment: Compound measured for the stability in 20% mouse in L cell extracts in the absence ot ATP at 12 hr; type: functional
Mus musculus [20] = species on record: Mus musculus; experiment: Compound measured for the stability in 20% mouse in L cell extracts in the absence ot ATP at 150 min; type: functional
Mus musculus [21] = species on record: Mus musculus; experiment: Compound measured for the stability in 20% mouse in L cell extracts in the absence ot ATP at 240 min; type: functional, organism-based
Mus musculus [22] = species on record: Mus musculus; experiment: Compound measured for the stability in 20% mouse in L cell extracts in the absence ot ATP at 40 min.; type: functional, organism-based
Mus musculus [23] = species on record: Mus musculus; experiment: Compound measured for the stability in 20% mouse in L cell extracts in the absence ot ATP at 75 min; type: functional
Mus musculus [24] = species on record: Mus musculus; experiment: Compound measured for the stability in 20% mouse in L cell extracts in the presence of ATP at 0 min.; type: functional, organism-based
Mus musculus [25] = species on record: Mus musculus; experiment: Compound measured for the stability in 20% mouse in L cell extracts in the absence ot ATP at 0 min.; type: functional
Mus musculus [26] = species on record: Mus musculus; experiment: Compound measured for the stability in 20% mouse in L cell extracts in the absence of ATP at 120 min; type: functional
Mus musculus [27] = species on record: Mus musculus; experiment: Compound measured for the stability in 20% mouse in L cell extracts in the absence of ATP at 12 hr; type: functional
Mus musculus [28] = species on record: Mus musculus; experiment: Compound measured for the stability in 20% mouse in L cell extracts in the absence of ATP at 150 min; type: functional
Mus musculus [29] = species on record: Mus musculus; experiment: Compound measured for the stability in 20% mouse in L cell extracts in the absence of ATP at 240 min; type: functional
Mus musculus [30] = species on record: Mus musculus; experiment: Compound measured for the stability in 20% mouse in L cell extracts in the absence of ATP at 30 min; type: functional

Compound: Nc1ncnc2c1nc(Br)n2[C@@H]1O[C@H](COP(=O)(O)O[C@@H]2[C@H](O)[C@@H](COP(=O)(O)O[C@@H]3[C@H](O)[C@@H](COP(=O)(O)O[C@@H]4[C@H](O)[C@@H](CO)O[C@H]4n4c(Br)nc5c(N)ncnc54)O[C@H]3n3c(Br)nc4c(N)ncnc43)O[C@H]2n2c(Br)nc3c(N)ncnc32)[C@@H](O)[C@H]1O
- Relative activity [1]: < 1e-05
- Activity [2]: 3e-08
- Relative ability [2]: 0.023
- pIC50 [3]: < 3.70

Compound: Nc1ncnc2c1ncn2[C@@H]1O[C@H](COP(=O)(O)O[C@@H]2[C@H](O)[C@@H](COP(=O)(O)O[C@@H]3[C@H](O)[C@@H](COP(=O)(O)OP(=O)(O)OP(=O)(O)O)O[C@H]3n3cnc4c(N)ncnc43)O[C@H]2n2cnc3c(N)ncnc32)[C@@H](O)[C@H]1O
- Relative activity [4]: 1

Compound: Nc1ncnc2c1nc(Br)n2[C@@H]1O[C@H](COP(=O)(O)O[C@@H]2[C@H](O)[C@@H](COP(=O)(O)O[C@@H]3[C@H](O)[C@@H](CO)O[C@H]3n3c(Br)nc4c(N)ncnc43)O[C@H]2n2c(Br)nc3c(N)ncnc32)[C@@H](O)[C@H]1O
- Relative activity [1]: < 5e-05
- Activity [2]: 6e-07
- Relative ability [2]: 0.0012
- pIC50 [3]: < 4.30

Compound: Nc1ncnc2c1nc(Br)n2[C@H]1O[C@@H](COP(=O)(O)O[C@H]2[C@@H](O)[C@H](COP(=O)(O)O[C@H]3[C@@H](O)[C@H](COP(=O)(O)O[C@H]4[C@@H](O)[C@H](COP(=O)(O)O[C@H]5[C@@H](O)[C@H](COP(=O)(O)O)O[C@@H]5n5c(Br)nc6c(N)ncnc65)O[C@@H]4n4c(Br)nc5c(N)ncnc54)O[C@@H]3n3c(Br)nc4c(N)ncnc43)O[C@@H]2n2c(Br)nc3c(N)ncnc32)[C@H](O)[C@@H]1O
- Relative activity [1]: < 6e-05
- Activity [2]: 3e-09
- Relative ability [2]: 0.23
- pIC50 [3]: < 4.40

Compound: Nc1ncnc2c1nc(Br)n2[C@@H]1O[C@H](COP(=O)(O)O[C@@H]2[C@H](O)[C@@H](COP(=O)(O)O[C@@H]3[C@H](O)[C@@H](COP(=O)(O)OP(=O)(O)OP(=O)(O)O)O[C@H]3n3c(Br)nc4c(N)ncnc43)O[C@H]2n2c(Br)nc3c(N)ncnc32)[C@@H](O)[C@H]1O
- Stability (Mus musculus [5]): 48%
- Stability (Mus musculus [6]): 54%
- Stability (Mus musculus [7]): 46%
- Stability (Mus musculus [8]): 71%
- Stability (Mus musculus [9]): 36%
- Stability (Mus musculus [10]): 0%
- Stability (Mus musculus [11]): 16%
- Stability (Mus musculus [12]): 3%
- Relative activity [4]: 0.015
- pIC50 [13]: 6.82
- Activity [14]: 8e-09
- Relative ability [14]: 0.088

Compound: Nc1ncnc2c1ncn2[C@@H]1O[C@H](CO[P@](=O)(O)O[C@@H]2[C@H](O)[C@@H](CO[P@](=O)(O)O[C@@H]3[C@H](O)[C@@H](CO[P@](=O)(O)O[P@@](=O)(O)OP(=O)(O)O)O[C@H]3n3cnc4c(N)ncnc43)O[C@H]2n2cnc3c(N)ncnc32)[C@@H](O)[C@H]1O
- pIC50 [13]: 8.64

Compound: Nc1ncnc2c1nc(Br)n2[C@@H]1O[C@H](COP(=O)(O)O[C@@H]2[C@H](O)[C@@H](COP(=O)(O)O[C@@H]3[C@H](O)[C@@H](COP(=O)(O)O[C@@H]4[C@H](O)[C@@H](COP(=O)(O)O)O[C@H]4n4c(Br)nc5c(N)ncnc54)O[C@H]3n3c(Br)nc4c(N)ncnc43)O[C@H]2n2c(Br)nc3c(N)ncnc32)[C@@H](O)[C@H]1O
- Relative activity [1]: 0.0033
- Activity [2]: 4e-09
- Relative ability [2]: 0.18
- pIC50 [3]: 6.15

Compound: Nc1ncnc2c1nc(Br)n2[C@@H]1O[C@H](COP(=O)(O)O[C@@H]2[C@H](O)[C@@H](COP(=O)(O)O[C@@H]3[C@H](O)[C@@H](COP(=O)(O)O)O[C@H]3n3c(Br)nc4c(N)ncnc43)O[C@H]2n2c(Br)nc3c(N)ncnc32)[C@@H](O)[C@H]1O
- Stability (Mus musculus [15]): 99%
- Stability (Mus musculus [16]): 89%
- Stability (Mus musculus [17]): 53%
- Stability (Mus musculus [18]): 84%
- Stability (Mus musculus [19]): 22%
- Stability (Mus musculus [20]): 77%
- Stability (Mus musculus [21]): 76%
- Stability (Mus musculus [22]): 88%
- Stability (Mus musculus [23]): 82%
- Stability (Mus musculus [24]): 100%
- Stability (Mus musculus [25]): 100%
- Relative activity [4]: 0.0023
- Activity [2]: 2e-08
- pIC50 [13]: 6.00
- Relative ability [14]: 0.035

Compound: Nc1ncnc2c1nc(Br)n2[C@@H]1O[C@H](COP(=O)(O)O[C@@H]2[C@H](O)[C@@H](COP(=O)(O)O[C@@H]3[C@H](O)[C@@H](COP(=O)(O)OP(=O)(O)O)O[C@H]3n3c(Br)nc4c(N)ncnc43)O[C@H]2n2c(Br)nc3c(N)ncnc32)[C@@H](O)[C@H]1O
- Stability (Mus musculus [5]): 100%
- Stability (Mus musculus [26]): 67%
- Stability (Mus musculus [27]): 0%
- Stability (Mus musculus [28]): 55%
- Stability (Mus musculus [6]): 87%
- Stability (Mus musculus [7]): 71%
- Stability (Mus musculus [8]): 100%
- Stability (Mus musculus [10]): 47%
- Stability (Mus musculus [11]): 70%
- Stability (Mus musculus [29]): 0%
- Stability (Mus musculus [30]): 80%
- Stability (Mus musculus [12]): 70%
- Relative activity [4]: 0.05
- Activity [2]: 3e-09
- Relative ability [2]: 0.23
- pIC50 [13]: 7.34
